Pf Dd2 inh: P. falciparum Dd2 growth inhibition | activity change, % at 10 µM | actives 2.3% (n = 94,000) | SYBR Green, 72 h; stronger effect = lower value | AID 1159554; in the data active = activity change below about -80%; inconclusive = no clear call, values can overlap the other calls
Tcruzi prolif: T. cruzi proliferation inhibition. actives 5.9% (n = 77,000). inhibition, % at 8.34 µM. T. cruzi beta-gal in NIH3T3, GalScreen luminescence, 90 h;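 active = mean inhibition above about 93%, with at least 55% of replicates each passing it, limit read from the data, passing the limit was not always enough; inconclusive = only one of those two conditions holds; inactive = neither condition holds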
GASC1 inh: blocks human GASC-1 (KDM4C) demethylase activity; actives 0.15% (n = 96,000); inhibition, % at 12.5 µM; AID 720574; GST-KDM4C 2-372, H3K9me3 peptide, LANCE TR-FRET; Q9H3R0;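 active = mean replicate inhibition above about 25%, with at least 55% of replicates also reaching it, limit read from the data, passing the limit was not always enough; inconclusive = only one of those two conditions met; inactive = neither condition met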
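Assay system: GST-GASC-1 enzyme fragment 2-372 | Amount: 10 nM enzyme | Medium: HEPES buffer, pH 7.5, plus ascorbate | Reagent: H3K9me3 peptide substrate, Fe(II), 2-oxoglutarate | Doses: Single-point compound screen | Incubation: 30 min demethylation and 1 h detection at room temperature | Measured by: LANCE TR-FRET, excitation 340 nm, emissions 618 and 671 nm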
IDH1 mut inh: inhibitors of human IDH1 R132H; O75874; IDH1 R132H reductase, diaphorase/resazurin fluorescence, 60 min; inhibition, % at 10 µM; actives 0.18% (n = 70,000); AID 624101; in the data active = inhibition above about 34%; inconclusive = no clear call, values can overlap the other calls; inactive = below about 11%;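 also: 0% = DMSO and 100% = no enzyme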
Target sequence (O75874 whole entry R132H): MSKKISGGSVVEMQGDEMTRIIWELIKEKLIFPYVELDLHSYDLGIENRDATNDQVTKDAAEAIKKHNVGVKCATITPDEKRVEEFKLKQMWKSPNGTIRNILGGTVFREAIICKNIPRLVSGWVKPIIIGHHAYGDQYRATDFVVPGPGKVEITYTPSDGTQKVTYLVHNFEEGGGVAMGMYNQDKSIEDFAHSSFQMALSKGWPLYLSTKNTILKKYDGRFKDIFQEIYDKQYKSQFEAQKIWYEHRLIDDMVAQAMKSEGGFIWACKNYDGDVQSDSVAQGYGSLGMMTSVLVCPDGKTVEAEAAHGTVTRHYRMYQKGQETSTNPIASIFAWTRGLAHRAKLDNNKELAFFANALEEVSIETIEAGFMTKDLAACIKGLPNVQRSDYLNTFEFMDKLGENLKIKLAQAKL
Starred values were filed as active, the others as inactive; ? = inconclusive; . = no result shown; ! = not active in a repeat. Sampled rows, rich in hits. Any-hit rate of the full collection: about 5.8%.

SMILES | Pf Dd2 inh | Tcruzi prolif | GASC1 inh | IDH1 mut inh
C[C@@H]1CCCCO[C@H](CN(C)C(=O)Nc2ccc3c(c2)OCO3)[C@H](C)CN([C@@H](C)CO)C(=O)c2cc(NC(=O)NC3CCCCC3)ccc2O1 | -73 | 64 | 3 | .
CCc1ccccc1NC(=O)CCCN1C(=O)c2ccccc2C1=O | . | . | . | 0
C[C@H](CO)N1C[C@H](C)[C@H](CN(C)Cc2ccc(Oc3ccccc3)cc2)Oc2ccc(N(C)C)cc2CC1=O | -25 | 65 | 0 | .
C[C@@H]1CN([C@@H](C)CO)C(=O)c2cc(NC(=O)Nc3ccc4c(c3)OCO4)ccc2O[C@@H](C)CCCCO[C@@H]1CN(C)Cc1ccc2c(c1)OCO2 | ? | . | 0 | -1
COc1ccc(S(=O)(=O)Nc2ccc3c(c2)C(=O)N([C@@H](C)CO)C[C@@H](C)[C@H](CN(C)C(=O)Nc2cccc4ccccc24)OCCCC[C@@H](C)O3)cc1 | -33 | 91 | -3 | 0
C[C@@H]1CN([C@H](C)CO)C(=O)c2c(c3ccccc3n2C)-c2ccccc2CO[C@@H]1CN(C)C(=O)Nc1cccc(C(F)(F)F)c1 | -84* | . | 0 | .
Cc1ccccc1S(=O)(=O)N1[C@H](CO)[C@@H](c2ccc(C#CC3CCCCC3)cc2)[C@@H]1C#N | -83* | 90 | -3 | .
C[C@@H]1CCCCO[C@H](CN(C)Cc2ccc(C(F)(F)F)cc2)[C@H](C)CN([C@@H](C)CO)C(=O)c2cc(NC(=O)c3ccccc3)ccc2O1 | -85* | 67 | -2 | .
COc1ccc2c3c(n(C)c2c1)[C@H](CO)N(Cc1ccc(Cl)cc1)CC31CCN(CC2CC2)CC1 | -88* | . | 4 | .
Cc1noc(C)c1S(=O)(=O)N(C)C[C@@H]1OCCCC[C@H](C)Oc2ccc(NC(=O)Nc3ccccc3)cc2C(=O)N([C@H](C)CO)C[C@H]1C | -83* | . | 0 | 0
COc1ccc(S(=O)(=O)N(C)C[C@@H]2Oc3ncc(/C=C/c4ccccc4)cc3C(=O)N([C@H](C)CO)C[C@H]2C)cc1 | -20 | . | -4 | 0
Cn1c(SCC(=O)Nc2ccccc2F)nnc1-c1ccc(Br)cc1 | . | . | . | -1
C[C@@H]1CN([C@H](C)CO)C(=O)c2cccc(NC(=O)c3ccc(-c4nccs4)cc3)c2O[C@H]1CN(C)Cc1ccc(C(=O)Nc2ccccc2N)cc1 | -91* | 72 | -1 | 0
C[C@@H]1CCCCO[C@@H](CN(C)Cc2ccc(C(F)(F)F)cc2)[C@@H](C)CN([C@H](C)CO)C(=O)c2cc(NS(=O)(=O)c3cccs3)ccc2O1 | -22 | 81 | 0 | .
COc1ccc(NC(=O)Nc2ccc3c(c2)C(=O)N([C@@H](C)CO)C[C@H](C)[C@H](CN(C)S(=O)(=O)c2ccc(Cl)cc2)OCCCC[C@@H](C)O3)cc1 | -87* | 80 | 6 | .
CCOc1ccc(C)cc1S(=O)(=O)n1nnc2ccccc21 | . | . | . | 0
C[C@@H]1O[C@@H](O[C@@H]2[C@@H](O)[C@H](O[C@@H]3[C@@H](O)[C@H](C)O[C@@H](O[C@H]4[C@H](O[C@H]5CC[C@@]6(C)C(CC[C@]7(C)C6CC=C6[C@@H]8CC(C)(C)CC[C@]8(C(=O)O)CC[C@]67C)[C@]5(C)CO)OC[C@H](O)[C@@H]4O)[C@@H]3O)O[C@H](CO)[C@H]2O[C@@H]2O[C@H](CO)[C@@H](O[C@@H]3OC[C@@H](O)[C@H](O)[C@H]3O)[C@H](O)[C@H]2O)[C@H](O)[C@H](O)[C@H]1O (stereo not given in full) | . | . | . | 0
Cc1c(NC(=O)CSc2nc3c(c(C(F)(F)F)n2)CCc2ccccc2-3)c(=O)n(-c2ccccc2)n1C | . | . | . | 0
O=C(C[C@@H]1C=C[C@@H](NC(=O)C2CCC2)[C@H](CO)O1)NC1CCC1 | -87* | . | -2 | -1
C[C@H](CO)N1C[C@H](C)[C@H](CN(C)C(=O)c2ccc3c(c2)OCO3)Oc2ncc(C#Cc3ccccc3F)cc2C1=O | -73 | 56 | 0 | .
C[C@@H]1CCCCO[C@H](CN(C)Cc2ccc3c(c2)OCO3)[C@@H](C)CN([C@@H](C)CO)C(=O)c2cc(NC(=O)Nc3cccc4ccccc34)ccc2O1 | -88* | 69 | -2 | 2
C[C@@H]1CCCCO[C@@H](CN(C)C(=O)Nc2ccc(C(F)(F)F)cc2)[C@@H](C)CN([C@H](C)CO)C(=O)c2cc(NS(=O)(=O)c3ccc(Cl)cc3)ccc2O1 | -19 | 88 | . | .
C[C@@H]1CN([C@H](C)CO)C(=O)c2cc(C#CCN(C)C)cnc2O[C@H]1CN(C)Cc1ccccc1 | -8 | -113 | . | -1
COc1ccc([N+](=O)[O-])cc1NC(=O)CN(c1ccc(I)cc1)S(C)(=O)=O | . | . | . | 0
C[C@@H]1CN([C@H](C)CO)C(=O)c2cc(NC(=O)Cc3ccccc3)ccc2O[C@@H](C)CCCCO[C@H]1CN(C)C(=O)Nc1cccc2ccccc12 | -87* | 73 | 0 | 0
SMILES | Pf Dd2 inh | Tcruzi prolif | GASC1 inh | IDH1 mut inh
C[C@@H]1CCCCO[C@@H](CN(C)C(=O)Nc2cccc3ccccc23)[C@H](C)CN([C@H](C)CO)C(=O)c2cc(NC(=O)c3ccncc3)ccc2O1 | -85* | 60 | -3 | .
O=C(CN1CCOCC1)N1CCCCN2[C@H](CO)[C@H](c3ccc(-c4ccccc4)cc3)[C@H]2C1 | 15 | 70 | 3 | .
C[C@H](CO)N1C[C@H](C)[C@@H](CN(C)C(=O)Cc2ccccc2)OCc2ccccc2-c2c(n(C)c3ccccc23)C1=O | -81* | 60 | -1 | .
Cc1ccc(S(=O)(=O)N(C)C[C@@H]2OCCCC[C@@H](C)Oc3ccc(NC(=O)Nc4ccc(F)cc4)cc3C(=O)N([C@H](C)CO)C[C@@H]2C)cc1 | -84* | . | . | 0
C[C@@H]1CN([C@@H](C)CO)S(=O)(=O)c2ccc(C#CC3CC3)cc2O[C@@H]1CN(C)C(=O)C1CCC1 | 12 | 66 | 1 | .
COc1ccc2c3c(n(C)c2c1)[C@H](CO)N(Cc1ccc(Cl)cc1)CC31CN(CC2CC2)C1 | -58 | . | -1 | .
Cc1ccccc1-c1nc2cc(NC(=O)COc3ccc(Br)cc3)ccc2o1 | . | . | . | 0
COC(=O)c1ccccc1NC(=O)c1ccc(Cl)c(S(=O)(=O)Nc2ccccc2C)c1 | . | . | . | 4
COc1cccc(C#Cc2ccc([C@H]3[C@@H](C#N)N(C(=O)C4CCCC4)[C@@H]3CO)cc2)c1 | -83* | . | -1 | .
C[C@@H]1CCCCO[C@H](CN(C)C(=O)Nc2cccc3ccccc23)[C@@H](C)CN([C@@H](C)CO)C(=O)c2cc(NS(=O)(=O)c3ccccc3)ccc2O1 | -88* | . | 0 | 1
C[C@@H]1CN([C@H](C)CO)C(=O)c2ccccc2-c2ccccc2CO[C@@H]1CN(C)Cc1ccc(Oc2ccccc2)cc1 | -88* | . | -1 | -4
C[C@@H]1CCCCO[C@@H](CN(C)C(=O)C2CCCCC2)[C@@H](C)CN([C@@H](C)CO)C(=O)c2cc(NC(=O)Nc3ccc(F)cc3)ccc2O1 | -79 | 76 | 0 | .
Cc1ccc(S(=O)(=O)N(CCC#N)CCC#N)cc1 | . | . | . | 0
COC(=O)N(C)C[C@@H]1OCc2cn(nn2)CCCC(=O)N([C@H](C)CO)C[C@H]1C | -17 | -250 | . | 1
Cc1ccnc(SCC(=O)Nc2ccccc2C)n1 | . | . | . | 0
Cc1ccc(S(=O)(=O)N(C)C[C@@H]2OCCCC[C@@H](C)Oc3ccc(NC(=O)Nc4ccc(C(F)(F)F)cc4)cc3C(=O)N([C@H](C)CO)C[C@@H]2C)cc1 | -82* | . | 0 | .
C[C@H]1CCCCO[C@H](CN(C)CC2CC2)[C@@H](C)CN([C@@H](C)CO)C(=O)c2cc(NC(=O)Nc3ccc4c(c3)OCO4)ccc2O1 | -90* | 33 | 0 | .
Cc1noc(C)c1S(=O)(=O)N(C)C[C@@H]1OCc2ccccc2-c2c(n(C)c3ccccc23)C(=O)N([C@H](C)CO)C[C@@H]1C | -84* | 85 | 1 | 0
COc1ccc(-c2ccc(C3[C@@H]4CN(S(=O)(=O)c5cccc(C)c5)C[C@H]3N4)cc2)cc1 (stereo not given in full) | -86*! | . | -2 | .
Cc1ccc(S(=O)(=O)N2C[C@H](O)COC[C@H]3O[C@H](CC(=O)NCc4ccc(Cl)c(Cl)c4)CC[C@@H]32)cc1 | 11 | 90 | 0 | .

High-throughput results deposited in PubChem BioAssay by Broad Institute.
